According to ChEMBL document CHEMBL1124366, “Synthesis and biological properties of N63-carboxamides of teicoplanin antibiotics. Structure-activity relationships” (J Med Chem, 1989):
≈ marks a conversion by molar mass, not a printed value.

What was measured:
[1] = test system: Streptococcus pyogenes; assay: Subcutaneously administration into mice infected with Streptococcus pyogenes C 203; format: functional; conditions: sc
Method in brief: (§1)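 Mice (five per treatment group, five groups) infected intraperitoneally with about 10⁵ cells of Strep. pyogenes C 203, about 100× the LD50. ED50 (mg/kg) was calculated from the percentage of mice surviving at each dose on day 7.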

[2] = test system: Staphylococcus epidermidis; assay: In vitro minimum inhibitory concentration against Staphylococcus epidermis ATCC 12228; format: functional
[3] = test system: Staphylococcus aureus; assay: In vitro minimum inhibitory concentration against Staphylococcus aureus Tour; format: functional
[4] = test system: Streptococcus pneumoniae; assay: In vitro minimum inhibitory concentration against Streptococcus pneumoniae UC41; format: functional
[5] = test system: Streptococcus pyogenes; assay: In vitro minimum inhibitory concentration against Streptococcus pyogenes C 203; format: functional
[6] = test system: Enterococcus faecalis; assay: In vitro minimum inhibitory concentration against Streptococcus faecalis ATCC 7080; format: functional
[7] = test system: Gram-negative bacteria; assay: Minimum inhibitory concentration of compound against Gram negative bacteria
[8] = test system: Streptococcus pyogenes; assay: In vivo effective dose given perorally to mice infected with Streptococcus pyogenes C 203; format: functional; conditions: po; method in brief: as §1
[9] = test system: Staphylococcus sp.; assay: Minimum inhibitory concentration of compound against 16 different strains of staphylococcus species; format: functional
Method in brief: (§2)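 Agar dilution on Iso-Sensitest agar against clinical coagulase-negative staphylococcal isolates, including methicillin-resistant strains. Final inoculum about 10⁴ cfu/mL.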

[10] = test system: Staphylococcus epidermidis; assay: Minimum inhibitory concentration of compound against 12 strains of Staphylococcus epidermidis; format: functional; method in brief: as §2
[11] = test system: Staphylococcus epidermidis; assay: 50 percent Minimum inhibitory concentration of compound against 12 strains of Staphylococcus epidermidis; format: functional; method in brief: as §2
[12] = test system: Staphylococcus epidermidis; assay: 90 percent Minimum inhibitory concentration of compound against 12 strains of Staphylococcus epidermidis; format: functional; method in brief: as §2
[13] = test system: Staphylococcus sp.; assay: 50 percent Minimum inhibitory concentration of compound against 16 different strains of staphylococcus species; format: functional; method in brief: as §2
[14] = test system: Staphylococcus sp.; assay: 90 percent Minimum inhibitory concentration of compound against 16 different strains of staphylococcus species; format: functional; method in brief: as §2
[15] = test system: Staphylococcus haemolyticus; assay: In vitro minimum inhibitory concentration against Staphylococcus hemolyticus 602 cell line; format: functional; conditions: strain 602
[16] = test system: Staphylococcus haemolyticus; assay: Minimum inhibitory concentration of compound against 8 strains of Staphylococcus hemolyticus; format: functional; method in brief: as §2
[17] = test system: Staphylococcus haemolyticus; assay: 50 percent Minimum inhibitory concentration of compound against 8 strains of Staphylococcus hemolyticus; format: functional; method in brief: as §2
[18] = test system: Staphylococcus haemolyticus; assay: 90 percent Minimum inhibitory concentration of compound against 8 strains of Staphylococcus hemolyticus; format: functional; method in brief: as §2

MIC [2]	MIC [3]	MIC [4]	MIC [5]	MIC [6]	MIC [7]	MIC [9]	MIC [10]	MIC50 [11]	MIC90 [12]	MIC50 [13]	MIC90 [14]	Structure (SMILES)	ED50 [1]	ED50 [8]	MIC [15]	MIC [16]	MIC50 [17]	MIC90 [18]
0.06 µg/mL (≈ 0.0346 µM)	1 µg/mL (≈ 0.577 µM)	0.5 µg/mL (≈ 0.289 µM)	0.12 µg/mL (≈ 0.0693 µM)	0.5 µg/mL (≈ 0.289 µM)	> 128 µg/mL	–	–	–	–	–	–	CCCCN(CCCC)CCCNC(=O)[C@H]1NC(=O)[C@H]2NC(=O)[C@H](NC(=O)[C@@H]3NC(=O)[C@H]4NC(=O)[C@@H](Cc5ccc(c(Cl)c5)Oc5cc3cc(c5O)Oc3ccc(cc3Cl)[C@H]2O[C@@H]2O[C@@H](CO)[C@@H](O)[C@H](O)[C@@H]2NC(C)=O)NC(=O)[C@H](N)c2ccc(O)c(c2)Oc2cc(O)cc4c2)c2ccc(O)c(c2)-c2c(O[C@H]3O[C@H](CO)[C@@H](O)[C@@H](O)[C@@H]3O)cc(O)cc21	0.18 mg/kg	–	–	–	–	–
0.06 µg/mL (≈ 0.0358 µM)	0.25 µg/mL (≈ 0.149 µM)	0.5 µg/mL (≈ 0.298 µM)	0.12 µg/mL (≈ 0.0716 µM)	0.5 µg/mL (≈ 0.298 µM)	> 128 µg/mL	–	–	–	–	–	–	CCN(CC)CCCNC(=O)[C@H]1NC(=O)[C@H]2NC(=O)[C@H](NC(=O)[C@@H]3NC(=O)[C@H]4NC(=O)[C@@H](Cc5ccc(c(Cl)c5)Oc5cc3cc(c5O)Oc3ccc(cc3Cl)[C@H]2O[C@@H]2O[C@@H](CO)[C@@H](O)[C@H](O)[C@@H]2NC(C)=O)NC(=O)[C@H](N)c2ccc(O)c(c2)Oc2cc(O)cc4c2)c2ccc(O)c(c2)-c2c(O[C@H]3O[C@H](CO)[C@@H](O)[C@@H](O)[C@@H]3O)cc(O)cc21	0.3 mg/kg	–	–	–	–	–
0.25 µg/mL (≈ 0.151 µM)	0.25 µg/mL (≈ 0.151 µM)	0.5 µg/mL (≈ 0.301 µM)	0.12 µg/mL (≈ 0.0723 µM)	0.5 µg/mL (≈ 0.301 µM)	> 128 µg/mL	–	–	–	–	–	–	CC(=O)N[C@@H]1[C@H](O[C@@H]2c3ccc(c(Cl)c3)Oc3cc4cc(c3O)Oc3ccc(cc3Cl)C[C@H]3NC(=O)[C@H](N)c5ccc(O)c(c5)Oc5cc(O)cc(c5)[C@H](NC3=O)C(=O)N[C@H]4C(=O)N[C@H]3C(=O)N[C@@H]2C(=O)N[C@H](C(=O)NCCN2CCCC2)c2cc(O)cc(O[C@H]4O[C@H](CO)[C@@H](O)[C@@H](O)[C@@H]4O)c2-c2cc3ccc2O)O[C@@H](CO)[C@@H](O)[C@@H]1O	0.41 mg/kg	–	–	–	–	–
0.25 µg/mL (≈ 0.133 µM)	0.12 µg/mL (≈ 0.0639 µM)	0.06 µg/mL (≈ 0.032 µM)	0.06 µg/mL (≈ 0.032 µM)	0.12 µg/mL (≈ 0.0639 µM)	–	0.25 µg/mL (≈ 0.133 µM)	0.25 µg/mL (≈ 0.133 µM)	0.5 µg/mL (≈ 0.266 µM)	2 µg/mL (≈ 1.07 µM)	1 µg/mL (≈ 0.533 µM)	4 µg/mL (≈ 2.13 µM)	CCCCC/C=C/CCC(=O)N[C@@H]1[C@H](Oc2c3cc4cc2Oc2ccc(cc2Cl)[C@@H](O[C@@H]2O[C@@H](CO)[C@@H](O)[C@H](O)[C@@H]2NC(C)=O)[C@@H]2NC(=O)[C@H](NC(=O)[C@@H]4NC(=O)[C@H]4NC(=O)[C@@H](Cc5ccc(c(Cl)c5)O3)NC(=O)[C@H](N)c3ccc(O)c(c3)Oc3cc(O)cc4c3)c3ccc(O)c(c3)-c3c(O[C@H]4O[C@H](CO)[C@@H](O)[C@@H](O)[C@@H]4O)cc(O)cc3[C@@H](C(=O)O)NC2=O)O[C@@H](CO)[C@@H](O)[C@@H]1O	0.12 mg/kg	170 mg/kg	4 µg/mL (≈ 2.13 µM)	2 µg/mL (≈ 1.07 µM)	16 µg/mL (≈ 8.52 µM)	32 µg/mL (≈ 17 µM)
0.06 µg/mL (≈ 0.0358 µM)	0.25 µg/mL (≈ 0.149 µM)	0.5 µg/mL (≈ 0.298 µM)	0.12 µg/mL (≈ 0.0716 µM)	1 µg/mL (≈ 0.596 µM)	> 128 µg/mL	–	–	–	–	–	–	CC(=O)N[C@@H]1[C@H](O[C@@H]2c3ccc(c(Cl)c3)Oc3cc4cc(c3O)Oc3ccc(cc3Cl)C[C@H]3NC(=O)[C@H](N)c5ccc(O)c(c5)Oc5cc(O)cc(c5)[C@H](NC3=O)C(=O)N[C@H]4C(=O)N[C@H]3C(=O)N[C@@H]2C(=O)N[C@H](C(=O)NCCN2CCOCC2)c2cc(O)cc(O[C@H]4O[C@H](CO)[C@@H](O)[C@@H](O)[C@@H]4O)c2-c2cc3ccc2O)O[C@@H](CO)[C@@H](O)[C@@H]1O	1.6 mg/kg	–	–	–	–	–
